These results are taken from article PMC5598417 (Toxicology Reports, 2014).

For data set [1], the system named is MA-10 cells. The experiment in a line: Reactive oxygen species assay. It is filed as cell-based, murine. The following applies: for ROS formation compared with vehicle-treated control cells: 100 μM, 48-h exposure. In a few lines: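 MA-10 cells seeded at 7.5 × 10^4 cells/well in gelatin-coated plates 24 h beforehand, loaded with H2-DCFDA (10 μM, 2 h, 37 °C), then washed twice in warm PBS. Exposure to 0.01–100 μM in serum-free, phenol red-free DMEM/F-12 (≤0.1% DMSO) for up to 48 h. Fluorescence read at 485/530 nm at 0, 1, 24 and 48 h and expressed as % of time-matched control. Positive controls were H2O2 20 mM (1 h) and rotenone 100 μM (24/48 h). Three independent experiments, quadruplicates.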

The target in data set [2] is T1, androgen receptor (AR) (Homo sapiens, UniProt P10275).
T1 sequence (P10275 1-920): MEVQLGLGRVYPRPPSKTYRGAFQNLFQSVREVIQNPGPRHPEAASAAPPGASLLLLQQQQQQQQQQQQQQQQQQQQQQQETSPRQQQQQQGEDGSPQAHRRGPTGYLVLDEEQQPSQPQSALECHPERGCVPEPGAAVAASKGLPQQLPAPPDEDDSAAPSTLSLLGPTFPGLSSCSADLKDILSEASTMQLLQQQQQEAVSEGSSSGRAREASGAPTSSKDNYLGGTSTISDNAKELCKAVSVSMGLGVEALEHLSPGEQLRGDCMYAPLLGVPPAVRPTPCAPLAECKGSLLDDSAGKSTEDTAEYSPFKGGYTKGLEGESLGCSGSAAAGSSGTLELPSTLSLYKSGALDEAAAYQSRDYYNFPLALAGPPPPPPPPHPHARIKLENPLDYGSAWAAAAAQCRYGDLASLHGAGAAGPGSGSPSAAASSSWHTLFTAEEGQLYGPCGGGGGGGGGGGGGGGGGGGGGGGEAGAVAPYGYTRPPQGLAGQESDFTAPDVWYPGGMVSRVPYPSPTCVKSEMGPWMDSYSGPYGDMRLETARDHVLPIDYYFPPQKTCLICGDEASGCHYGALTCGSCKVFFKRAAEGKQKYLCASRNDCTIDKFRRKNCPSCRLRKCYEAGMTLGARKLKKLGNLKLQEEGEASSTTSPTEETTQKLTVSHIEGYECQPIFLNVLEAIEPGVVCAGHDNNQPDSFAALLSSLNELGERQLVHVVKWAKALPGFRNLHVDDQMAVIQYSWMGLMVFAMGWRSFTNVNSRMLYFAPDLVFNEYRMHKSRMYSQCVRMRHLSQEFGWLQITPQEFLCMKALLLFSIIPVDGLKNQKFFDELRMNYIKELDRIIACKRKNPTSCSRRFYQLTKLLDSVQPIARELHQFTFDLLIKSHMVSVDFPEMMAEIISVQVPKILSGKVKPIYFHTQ
Type of data set: cell-based. The settings on record: BMR25%FLUT/BMR25%FLUT conazole.

The subject of data set [3] is MA-10 cells. The experiment in a line: Basal testosterone secretion by MA-10 Leydig cells. It is filed as cell-based, murine. The settings on record: for decrease of basal T secretion compared with vehicle-treated control cells: 10 μM; for decrease of basal T secretion compared with vehicle-treated control cells / T secretion, concentration curves without LH: 48 h; for T secretion by MA-10 cells compared with vehicle-control: basal T secretion, conazole 10 μM; for T secretion, concentration curves without LH: SU10603 0.05-1 μM, FLUS or TEBU 0.3-10 μM, Supplementary Fig. 1.

For data set [4], the system named is MA-10 cells. The experiment in a line: Expression of steroidogenic genes in MA-10 cells. It is filed as cell-based, murine. The settings on record: 6-h exposure; conazole 10 μM.
The conditions of data set [5]: humans; cited from earlier work.
Data set [6] concerns MA-10 cells. The experiment in a line: LH-induced testosterone secretion by MA-10 Leydig cells. It is filed as cell-based, murine. The following applies: read-out: IC50 of T secretion inhibition in combination with LH; LH 10 ng/mL; 48-h exposure.
The subject of data set [7] is MA-10 cells. The experiment in a line: Expression of cholesterol biosynthesis genes in MA-10 cells. The following applies: 6-h exposure; cAMP 100 μM, conazole 10 μM. It is filed as cell-based, murine.
For data set [8] the following is noted: cited from earlier work.

Usually IC50 stands for the concentration that inhibits the measured activity by half.

Molecules are shown by their SMILES.

As to `CCCCC(C#N)(Cn1cncn1)c1ccc(Cl)cc1` (centres unmarked) [MYC, Myclobutanil], the “ROS formation compared with vehicle-treated control cells” value in data set [1] was “did not significantly change”.

On to `CCCCC(O)(Cn1cncn1)c1ccc(Cl)cc1Cl` (centres unmarked) [HEXA, Hexaconazole], for which the “REP (relative effect potency as compared to flutamide)” value in data set [2] was found to be 0.26. In data set [1], the “ROS formation compared with vehicle-treated control cells” value was 1.2 fold. Besides, the “decrease of basal T secretion compared with vehicle-treated control cells” value (from here on “decrease of basal T secretion”) in data set [3] is “more than 50%”. Also, in data set [3] (48-h exposure), the “T secretion by MA-10 cells compared with vehicle-control” value worked out at 36%.

Consider `CC(C)(C)C(=O)C(Oc1ccc(Cl)cc1)n1cncn1` (centres unmarked) [TRIA, Triadimefon], for which the “ROS formation compared with vehicle-treated control cells” value in data set [1] is reported as “did not significantly change”.

As for `CCCC(Cn1cncn1)c1ccc(Cl)cc1Cl` (centres unmarked) [PEN, Penconazole], the “ROS formation compared with vehicle-treated control cells” value in data set [1] was “did not significantly change”.

Take `CC(C1CC1)C(O)(Cn1cncn1)c1ccc(Cl)cc1` (centres unmarked) [CYPRO, Cyproconazole]: the “gene expression of five steroidogenic genes (StAR, Cyp11A1, Cyp17A1, 3β-HSD1, 17β-HSD3)” value in data set [4] is recorded as “did not significantly affect”. Besides, in data set [1], the “ROS formation compared with vehicle-treated control cells” value was “did not significantly change”.

`C[Si](Cn1cncn1)(c1ccc(F)cc1)c1ccc(F)cc1` [FLUS, Flusilazole]: the “gene expression of five steroidogenic genes (StAR, Cyp11A1, Cyp17A1, 3β-HSD1, 17β-HSD3)” value in data set [4] is listed as “did not significantly affect”. The “ROS formation compared with vehicle-treated control cells” value in data set [1] is listed as 1.2 fold. In addition, in data set [3], the “decrease of basal T secretion” value is “more than 50%” and the “T secretion, concentration curves without LH” value is “concentration-dependently inhibited T secretion”.

As to `OC(Cn1cncn1)(Cn1cncn1)c1ccc(F)cc1F` [FLUC, Fluconazole, reference compound], the Tmax entry in data set [5] is recorded as “approximately 2 h”. Moreover, the “ROS formation compared with vehicle-treated control cells” value in data set [1] is listed as “did not significantly change”.

Consider `O=C1c2cc(Cl)ccc2CCC1c1cccnc1` (centres unmarked) [SU10603, reference compound], for which, in data set [3] (SU10603 1 μM, 48-h exposure), the “decrease of T secretion compared to vehicle-treated cells” value is 82%. Further, the “T secretion, concentration curves without LH” value in data set [3] is listed as “concentration-dependently inhibited T secretion”. Also, the IC50 in data set [6] was 0.5 µM.

Consider `CC(C)(C)C(O)(CCc1ccc(Cl)cc1)Cn1cncn1` (centres unmarked) [TEBU, Tebuconazole], for which the “gene expression of five steroidogenic genes (StAR, Cyp11A1, Cyp17A1, 3β-HSD1, 17β-HSD3)” value in data set [4] is recorded as “did not significantly affect”. For the same compound, the “ROS formation compared with vehicle-treated control cells” value in data set [1] is recorded as 1.4 fold. Also, in data set [7], the “gene expression of Por in comparison with vehicle-treated cells” value is listed as 0.8 fold. For the same compound, in data set [3], the “decrease of basal T secretion” value is on record as “more than 50%” and the “T secretion, concentration curves without LH” value is listed as “concentration-dependently inhibited T secretion”. The “elimination half-life in soil” value in data set [8] was “approximately 800 days”.

Turning to `C=C(C)[C@H]1Cc2c(ccc3c2O[C@@H]2COc4cc(OC)c(OC)cc4[C@@H]2C3=O)O1` [rotenone, reference compound], the “ROS production, % of the control” value in data set [1] (rotenone 100 μM, 48 h) was 158 ± 18%.

On to `CC1(C)CCC(=Cc2ccc(Cl)cc2)C1(O)Cn1cncn1` (centres unmarked) [TRIT, Triticonazole], for which, in data set [2], the “REP (relative effect potency as compared to flutamide)” value was 0.25. Also, the “ROS formation compared with vehicle-treated control cells” value in data set [1] is listed as “did not significantly change”. Besides, the “decrease of basal T secretion” value in data set [3] is given as “more than 50%”. Also, the “T secretion by MA-10 cells compared with vehicle-control” value in data set [3] (48-h exposure) is reported as 44%.

As to `CCCN(CCOc1c(Cl)cc(Cl)cc1Cl)C(=O)n1ccnc1` [PRO, Prochloraz], the “gene expression of five steroidogenic genes (StAR, Cyp11A1, Cyp17A1, 3β-HSD1, 17β-HSD3)” value in data set [4] is “did not significantly affect”. Besides, the “ROS formation compared with vehicle-treated control cells” value in data set [1] turned out to be 1.3 fold. Further, in data set [7], the “gene expression of Cyp51 in comparison with vehicle-treated cells” value amounted to 1.7 fold and the “gene expression of HMG-CoA red in comparison with vehicle-treated cells” value is listed as 1.9 fold. In data set [3], the “decrease of basal T secretion” value was “more than 50%”. In data set [3] (48-h exposure), the “T secretion by MA-10 cells compared with vehicle-control” value was 23%.
